Our source for the IC50 and logP values is ChEMBL document CHEMBL1142970, “Inhibition of secreted phospholipase A2. 4-glycerol derivatives of 4,5-dihydro-3-(4-tetradecyloxybenzyl)-1,2,4-4H-oxadiazol-5-one with broad activities” (J Med Chem, 2007).

pIC50: −log10 of the molar value.

The target in the first data set is Phospholipase A2, major isoenzyme (Sus scrofa, UniProt P00592). The data set is described as follows: Inhibition of pig group IB PLA2 by fluorimetric assay.
Sequence of Phospholipase A2, major isoenzyme (P00592 whole entry): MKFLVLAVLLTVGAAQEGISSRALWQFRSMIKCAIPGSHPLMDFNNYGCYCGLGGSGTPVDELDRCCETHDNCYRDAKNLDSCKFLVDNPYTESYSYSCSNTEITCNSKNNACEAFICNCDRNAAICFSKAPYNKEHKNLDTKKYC
Settings: not given
In a few lines: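 Porcine pancreatic sPLA2, 60 ng per 1 mL, in 50 mM Tris-HCl pH 7.5, 100 mM NaCl, 1 mM EGTA, 0.1% fatty acid-free BSA, 2 µM pyrene substrate β-pyC-10-PG. Inhibitor in ethanol or DMSO added after BSA. Activity as µmol hydrolyzed/min/mg, giving 50%-inhibition concentration.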
By pIC50 is commonly meant the negative decadic logarithm of the IC50, by convention in mol/L. A higher pIC50 goes with a small IC50. The compound `CCCCCCCCCCCCCCCCCCOC(COCc1ccc(C#N)cc1)COc1ccc(Cc2noc(=O)[nH]2)cc1` (racemic) gave a pIC50 of 4.44.

The compound `CCCCCCCCCCCCCCOC(COCCCCC)COc1ccc(-c2noc(=O)[nH]2)cc1` (racemic) showed a negative-log IC50 (pIC50) below 4.00.

In turn, `CCCCCCCCCCCCCCOC(COCCCCCCCCCC)COc1ccc(-c2nc(=O)o[nH]2)cc1` (stereo not drawn) showed a pIC50 below 4.00.

`CCCCCCCCCCCCCCOCC(COc1ccc(-c2noc(=O)[nH]2)cc1)Oc1ccc(-c2noc(=O)[nH]2)cc1` (racemic) had a pIC50 of 4.20.

As for `CCCCCCCCCCCCCCO[C@@H](COc1ccc(-c2nc(=O)o[nH]2)cc1)COC(c1ccccc1)(c1ccccc1)c1ccccc1`, the pIC50 is below 4.30.

Turning to `CCCCCCCCCCCCCCOC(COc1ccc(-c2noc(=O)[nH]2)cc1)COC(c1ccccc1)c1ccccc1` (racemic), the pIC50 was 5.25.

For `CCCCCCCCCCCCCCOC(COCCCCc1ccccc1)COc1ccc(-c2noc(=O)[nH]2)cc1` (racemic), the pIC50 was 5.66.

As to `CCCCCCCCCCCCCCOC(CO)COc1ccc(-c2noc(=O)[nH]2)cc1` (racemic), the pIC50 is below 4.00.

On to `O=c1nc(-c2ccc(OCC(COCCCCc3ccccc3)OCCCCc3ccccc3)cc2)[nH]o1` (racemic), for which the pIC50 is below 4.00.

Compound `CCCCCCCCCCCCCCOC(COCc1ccccc1)COc1ccc(-c2noc(=O)[nH]2)cc1` (racemic) gave a pIC50 below 4.60.

As to `CCCCCCCOCC(COc1ccc(-c2noc(=O)[nH]2)cc1)OCCCCCCC` (racemic), the pIC50 is below 4.00.

In another data set the target is T1, Phospholipase A2, membrane associated (Homo sapiens, UniProt P14555).
T1 sequence (P14555 whole entry): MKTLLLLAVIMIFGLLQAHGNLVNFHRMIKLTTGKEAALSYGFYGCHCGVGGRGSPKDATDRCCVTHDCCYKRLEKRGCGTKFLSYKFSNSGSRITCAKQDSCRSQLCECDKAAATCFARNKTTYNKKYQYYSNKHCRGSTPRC
Kind of data set: Inhibition of human group IIA PLA2 by fluorimetric assay.
Settings: not given
In a few lines: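 Fluorimetric (Radvanyi method): 1 ng synthetic hGIIA sPLA2 in 1 mL of 50 mM Tris-HCl pH 7.5, 100 mM NaCl, 1 mM EGTA, 0.1% fatty acid-free BSA, 2 µM β-pyC-10-PG. Inhibitor added in ethanol or DMSO after BSA. Reaction started with 10 mM CaCl2 (final), fluorescence rise followed 2 min.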
The compound `CCCCCCCCCCCCCCCCCCOC(COCc1ccc(C#N)cc1)COc1ccc(Cc2noc(=O)[nH]2)cc1` (racemic) showed a pIC50 of 6.82.

With `CCCCCCCCCCCCCCOC(COCCCCC)COc1ccc(-c2noc(=O)[nH]2)cc1` (racemic), the pIC50 was 5.08.

Regarding `CCCCCCCCCCCCCCOC(COCCCCCCCCCC)COc1ccc(-c2nc(=O)o[nH]2)cc1` (stereo not drawn), the pIC50 is 6.55. Against the preceding compound, the pIC50 is 1.47 log units higher.

Consider `CCCCCCCCCCCCCCOCC(COc1ccc(-c2noc(=O)[nH]2)cc1)Oc1ccc(-c2noc(=O)[nH]2)cc1` (racemic), for which the pIC50 was 4.68.

`CCCCCCCCCCCCCCO[C@@H](COc1ccc(-c2nc(=O)o[nH]2)cc1)COC(c1ccccc1)(c1ccccc1)c1ccccc1` had a negative logarithm of the IC50 (pIC50) of 6.48.

The compound `CCCCCCCCCCCCCCOC(COc1ccc(-c2noc(=O)[nH]2)cc1)COC(c1ccccc1)c1ccccc1` (racemic) had a pIC50 of 6.55.

Turning to `CCCCCCCCCCCCCCOC(COCCCCc1ccccc1)COc1ccc(-c2noc(=O)[nH]2)cc1` (racemic), the pIC50 was 6.54.

For the compound `CCCCCCCCCCCCCCOC(CO)COc1ccc(-c2noc(=O)[nH]2)cc1` (racemic), the pIC50 was 4.25. This pIC50 lies 2.29 log units lower than the previous one.

With `O=c1nc(-c2ccc(OCC(COCCCCc3ccccc3)OCCCCc3ccccc3)cc2)[nH]o1` (racemic), the pIC50 was 4.12.

The compound `CCCCCCCCCCCCCCOC(COCc1ccccc1)COc1ccc(-c2noc(=O)[nH]2)cc1` (racemic) showed a pIC50 of 4.83.

As for `CCCCCCCOCC(COc1ccc(-c2noc(=O)[nH]2)cc1)OCCCCCCC` (racemic), the pIC50 was 4.29.

The next data set deals with Phospholipase A2 (Homo sapiens, UniProt P04054). The data set is described as follows: Inhibition of human group IB PLA2 in [3H]oleate-labeled Escherichia coli membrane by radiometric assay.
Sequence of Phospholipase A2 (P04054 whole entry): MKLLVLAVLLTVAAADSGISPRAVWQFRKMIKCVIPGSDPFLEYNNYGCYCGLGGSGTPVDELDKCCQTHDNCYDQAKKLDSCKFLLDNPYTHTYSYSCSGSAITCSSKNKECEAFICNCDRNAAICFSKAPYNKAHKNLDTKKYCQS
Settings: not given
In a few lines:
(§1)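 Incubation 30-60 min, time adjusted for linear hydrolysis. Stopped with 0.1 M EDTA pH 8.0/1% BSA, centrifuged 10 000g, supernatant counted. Enzyme-free controls subtracted. IC50 obtained after 10 µM screen.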
Compound `CCCCCCCCCCCCCCCCCCOC(COCc1ccc(C#N)cc1)COc1ccc(Cc2noc(=O)[nH]2)cc1` (racemic) gave a pIC50 of 5.06.

Turning to `CCCCCCCCCCCCCCOC(COCCCCCCCCCC)COc1ccc(-c2nc(=O)o[nH]2)cc1` (stereo not drawn), the pIC50 was 5.00. The pIC50 values of the last two compounds are within 0.2 log units of each other.

Turning to `CCCCCCCCCCCCCCOC(COc1ccc(-c2noc(=O)[nH]2)cc1)COC(c1ccccc1)c1ccccc1` (racemic), the negative-log IC50 (pIC50) is 4.74.

Compound `CCCCCCCCCCCCCCOC(COCCCCc1ccccc1)COc1ccc(-c2noc(=O)[nH]2)cc1` (racemic) gave a pIC50 of 4.82.

In the case of `CCCCCCCCCCCCCCOC(COCc1ccccc1)COc1ccc(-c2noc(=O)[nH]2)cc1` (racemic), the pIC50 was below 4.00.

Another data set has as its target T2, Group 10 secretory phospholipase A2 (Homo sapiens, UniProt O15496).
T2 sequence (O15496 whole entry): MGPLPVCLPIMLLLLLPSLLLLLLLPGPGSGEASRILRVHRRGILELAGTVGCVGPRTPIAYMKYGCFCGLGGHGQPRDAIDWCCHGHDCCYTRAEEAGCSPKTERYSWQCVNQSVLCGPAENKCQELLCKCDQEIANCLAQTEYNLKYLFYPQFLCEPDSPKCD
Kind of data set: Inhibition of human group X PLA2 in [3H]oleate-labeled Escherichia coli membrane by radiometric assay.
Settings: not given
In a few lines: as §1
Turning to `CCCCCCCCCCCCCCCCCCOC(COCc1ccc(C#N)cc1)COc1ccc(Cc2noc(=O)[nH]2)cc1` (racemic), the pIC50 was 6.05.

In turn, `CCCCCCCCCCCCCCOC(COCCCCCCCCCC)COc1ccc(-c2nc(=O)o[nH]2)cc1` (stereo not drawn) showed a pIC50 of 6.00.

The compound `CCCCCCCCCCCCCCOC(COc1ccc(-c2noc(=O)[nH]2)cc1)COC(c1ccccc1)c1ccccc1` (racemic) had a pIC50 of 5.28.

As to `CCCCCCCCCCCCCCOC(COCCCCc1ccccc1)COc1ccc(-c2noc(=O)[nH]2)cc1` (racemic), the pIC50 is 4.92.

Take `CCCCCCCCCCCCCCOC(COCc1ccccc1)COc1ccc(-c2noc(=O)[nH]2)cc1` (racemic): the pIC50 is 4.85.

Tested on in another data set: not listed separately
The data set is described as follows: Lipophilicity, log P of the compound. In kind it is physicochemical. As to conditions: octanol/water. In a few lines:
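log P calculated from Rekker's hydrophobic fragmental constants.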
For orientation: logP means a log measure of how a compound divides between an organic and an aqueous phase. In turn, `CCCCCCCCCCCCCCCCCCOC(COCc1ccc(C#N)cc1)COc1ccc(Cc2noc(=O)[nH]2)cc1` (racemic) yielded a logP of 11.

As for `CCCCCCCCCCCCCCOC(COCCCCCCCCCC)COc1ccc(-c2nc(=O)o[nH]2)cc1` (stereo not drawn), the logP came to 11.5.

Regarding `CCCCCCCCCCCCCCO[C@@H](COc1ccc(-c2nc(=O)o[nH]2)cc1)COC(c1ccccc1)(c1ccccc1)c1ccccc1`, the logP was determined as 11.8.

The compound `CCCCCCCCCCCCCCOC(COc1ccc(-c2noc(=O)[nH]2)cc1)COC(c1ccccc1)c1ccccc1` (racemic) gave a logP of 10.1.

Take `CCCCCCCCCCCCCCOC(COCCCCc1ccccc1)COc1ccc(-c2noc(=O)[nH]2)cc1` (racemic): the logP turned out to be 10.

Staying with this data set, now noted: octanol/water; read-out: LogP.
With `CCCCCCCCCCCCCCOC(COCCCCC)COc1ccc(-c2noc(=O)[nH]2)cc1` (racemic), the logP stood at 8.72.

For `CCCCCCCCCCCCCCOCC(COc1ccc(-c2noc(=O)[nH]2)cc1)Oc1ccc(-c2noc(=O)[nH]2)cc1` (racemic), the logP turned out to be 7.05.

For `CCCCCCCCCCCCCCOC(CO)COc1ccc(-c2noc(=O)[nH]2)cc1` (racemic), the logP came out at 6.59.

With `O=c1nc(-c2ccc(OCC(COCCCCc3ccccc3)OCCCCc3ccccc3)cc2)[nH]o1` (racemic), the logP turned out to be 6.51.

`CCCCCCCCCCCCCCOC(COCc1ccccc1)COc1ccc(-c2noc(=O)[nH]2)cc1` (racemic): the log partition coefficient (logP) was 8.48.

`CCCCCCCOCC(COc1ccc(-c2noc(=O)[nH]2)cc1)OCCCCCCC` (racemic): the logP amounted to 6.3.

The next data set concerns the target T3, Phospholipase A2 group V (Homo sapiens, UniProt P39877).
T3 sequence (P39877 whole entry): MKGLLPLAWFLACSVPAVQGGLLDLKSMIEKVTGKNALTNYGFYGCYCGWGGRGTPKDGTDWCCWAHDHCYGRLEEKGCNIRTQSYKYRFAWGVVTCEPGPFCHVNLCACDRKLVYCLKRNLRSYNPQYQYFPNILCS
The data set is described as follows: Inhibition of human group V PLA2 in [3H]oleate-labeled Escherichia coli membrane by radiometric assay.
Settings: not given
In a few lines: as §1
`CCCCCCCCCCCCCCCCCCOC(COCc1ccc(C#N)cc1)COc1ccc(Cc2noc(=O)[nH]2)cc1` (racemic) gave a pIC50 of 6.00.

For `CCCCCCCCCCCCCCOC(COCCCCCCCCCC)COc1ccc(-c2nc(=O)o[nH]2)cc1` (stereo not drawn), the pIC50 is 6.26.

Regarding `CCCCCCCCCCCCCCOC(COc1ccc(-c2noc(=O)[nH]2)cc1)COC(c1ccccc1)c1ccccc1` (racemic), the pIC50 was 5.70.

`CCCCCCCCCCCCCCOC(COCCCCc1ccccc1)COc1ccc(-c2noc(=O)[nH]2)cc1` (racemic) gave a pIC50 of 4.66. This pIC50 lies 1.04 log units lower than the previous one.

Compound `CCCCCCCCCCCCCCOC(COCc1ccccc1)COc1ccc(-c2noc(=O)[nH]2)cc1` (racemic) had a pIC50 below 4.00.

The next data set has as its target T1, Phospholipase A2, membrane associated. The data set is described as follows: Inhibition of human group IIA PLA2 in [3H]oleate-labeled Escherichia coli membrane by radiometric assay.
Settings: not given
In a few lines:
as §1
In the case of `CCCCCCCCCCCCCCCCCCOC(COCc1ccc(C#N)cc1)COc1ccc(Cc2noc(=O)[nH]2)cc1` (racemic), the pIC50 is 5.94.

For `CCCCCCCCCCCCCCOC(COCCCCCCCCCC)COc1ccc(-c2nc(=O)o[nH]2)cc1` (stereo not drawn), the pIC50 is 6.00. The pIC50 values of the last two compounds are within 0.2 log units of each other.

Take `CCCCCCCCCCCCCCOC(COc1ccc(-c2noc(=O)[nH]2)cc1)COC(c1ccccc1)c1ccccc1` (racemic): the pIC50 is 5.30.

For the compound `CCCCCCCCCCCCCCOC(COCCCCc1ccccc1)COc1ccc(-c2noc(=O)[nH]2)cc1` (racemic), the pIC50 was 4.59.

As for `CCCCCCCCCCCCCCOC(COCc1ccccc1)COc1ccc(-c2noc(=O)[nH]2)cc1` (racemic), the pIC50 was below 4.00.
